{
  "source": "ChEMBL document CHEMBL1132488",
  "about": "“On the bioactive conformation of NAN-190 (1) and MP3022 (2), 5-HT(1A) receptor antagonists” (J Med Chem, 1999)",
  "key": {"Rattus norvegicus [1]": {"species": "Rattus norvegicus", "assay": "Induction of behavioral syndrome(FT: forepaw treading) by the compound in reserpine pretreated rats at a dose of 32; FT mean score", "assay_type": "functional", "outline": "(§1)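 Male Wistar rats (260–300 g) were given reserpine 1 mg/kg sc in saline 18 h before testing. Test compound was then given alone ip as a 1% Tween 80 suspension (2 mL/kg). FBP and FT were each scored 0–3 and summed (maximum 15). n=6 per group; mean ± SEM; Newman–Keuls test.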"}, "Rattus norvegicus [2]": {"species": "Rattus norvegicus", "assay": "Induction of behavioral syndrome(FT: forepaw treading) by the compound in reserpine pretreated rats at a dose of 8; FT mean score", "assay_type": "functional", "outline": "as §1"}, "Rattus norvegicus [3]": {"species": "Rattus norvegicus", "assay": "Effect on 8-OH-DAPT- induced behavioral syndrome(FBP: flat body posture) by the compound in reserpine pretreated rats at a dose of 32; FBP mean score", "assay_type": "functional", "outline": "(§2)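 Reserpinized male Wistar rats (reserpine 1 mg/kg sc, 18 h before), groups of 6. Compound given ip in 1% Tween 80 60 min before 8-OH-DPAT 5 mg/kg sc. FBP/FT rated 0–3 at 3, 6, 9, 12 and 15 min after agonist, summed (max 15). Mean ± SEM; Newman–Keuls test; ED50 with range.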"}, "Rattus norvegicus [4]": {"species": "Rattus norvegicus", "assay": "Effect on 8-OH-DAPT- induced behavioral syndrome(FBP: flat body posture) by the compound in reserpine pretreated rats at a dose of 16; FBP mean score", "assay_type": "functional", "outline": "as §2"}, "Rattus norvegicus [5]": {"species": "Rattus norvegicus", "assay": "Induction of behavioral syndrome(FBP: flat body posture) by the compound in reserpine pretreated rats at a dose of 32; FBP mean score", "assay_type": "functional", "outline": "as §1"}, "[6]": {"target": "T1, 5-hydroxytryptamine receptor 1A (Rattus norvegicus, UniProt P19327)", "T1 sequence (P19327 whole entry)": "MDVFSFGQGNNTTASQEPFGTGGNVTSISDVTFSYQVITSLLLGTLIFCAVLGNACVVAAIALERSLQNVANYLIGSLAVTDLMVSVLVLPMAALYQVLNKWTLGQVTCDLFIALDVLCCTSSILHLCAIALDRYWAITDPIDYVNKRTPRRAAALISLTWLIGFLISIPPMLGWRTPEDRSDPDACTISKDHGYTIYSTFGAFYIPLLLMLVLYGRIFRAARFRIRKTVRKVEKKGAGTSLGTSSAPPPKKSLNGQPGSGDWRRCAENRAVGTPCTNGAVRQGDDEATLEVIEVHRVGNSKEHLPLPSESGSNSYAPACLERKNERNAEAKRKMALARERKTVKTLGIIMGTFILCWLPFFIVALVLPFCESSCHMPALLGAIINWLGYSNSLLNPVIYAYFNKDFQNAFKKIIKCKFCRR", "assay": "Ability to displace [3H]8-OH-DPAT from 5-hydroxytryptamine 1A receptor", "outline": "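Rat hippocampal membranes, [3H]8-OH-DPAT radioligand. Ki from at least three competition experiments, each with 10–14 drug concentrations run in triplicate. Ki calculated with the Cheng–Prusoff equation.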"}, "Rattus norvegicus [7]": {"species": "Rattus norvegicus", "assay": "Effective dose of the required to induce LLR(lower lip retraction)", "assay_type": "functional", "outline": "(§3)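 Male Wistar rats, groups of 6, given compound alone ip as 1% Tween 80 suspension. Lower incisor visibility scored 0/0.5/1 at 15, 30 and 45 min after dosing, summed (max 3 per rat). Mean ± SEM versus vehicle, Newman–Keuls test; ED50 with range.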"}, "Rattus norvegicus [8]": {"species": "Rattus norvegicus", "assay": "Induction of behavioral syndrome(FT: forepaw treading) by the compound in reserpine pretreated rats at a dose of 16; FT mean score", "assay_type": "functional", "outline": "as §1"}, "Rattus norvegicus [9]": {"tested_on": "Rattus norvegicus", "assay": "Induction of LLR(lower lip retraction) by the compound in rats at a dose of 8 mg/kg; LLR score", "assay_type": "functional", "outline": "as §3"}, "Rattus norvegicus [10]": {"species": "Rattus norvegicus", "assay": "Dose Inducing behavioral syndrome(FT: forepaw treading) by the compound in reserpine pretreated rats", "assay_type": "functional", "outline": "(§4)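 Male Wistar rats (260–300 g), groups of 6, given reserpine 1 mg/kg sc 18 h before test. Compounds given ip as 1% Tween 80 suspension. FBP and FT rated 0–3 in 45-s sessions every 3 min, starting 3 min after dosing. Score summed over 5 periods (max 15 per symptom). Mean ± SEM; Newman–Keuls test.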"}, "Rattus norvegicus [11]": {"species": "Rattus norvegicus", "assay": "Induction of behavioral syndrome(FBP: flat body posture) by the compound in reserpine pretreated rats at a dose of 8; FBP mean score", "assay_type": "functional", "outline": "as §1"}, "Rattus norvegicus [12]": {"species": "Rattus norvegicus", "assay": "Dose Inducing behavioral syndrome(FBP: flat body posture) by the compound in reserpine pretreated rats", "assay_type": "functional", "outline": "as §4"}, "Rattus norvegicus [13]": {"species": "Rattus norvegicus", "assay": "Effect on 8-OH-DAPT- induced behavioral syndrome(FT: forepaw treading) by the compound in reserpine pretreated rats at a dose of 16; FT mean score", "assay_type": "functional", "outline": "as §2"}, "Rattus norvegicus [14]": {"species": "Rattus norvegicus", "assay": "Effect on 8-OH-DAPT- induced behavioral syndrome(FBP: flat body posture) by the compound in reserpine pretreated rats at a dose of 8; FBP mean score", "assay_type": "functional", "outline": "as §2"}, "Rattus norvegicus [15]": {"species": "Rattus norvegicus", "assay": "Effect on 8-OH-DAPT- induced behavioral syndrome(FT: forepaw treading) by the compound in reserpine pretreated rats at a dose of 32; FT mean score", "assay_type": "functional", "outline": "as §2"}, "Rattus norvegicus [16]": {"species": "Rattus norvegicus", "assay": "Effect on 8-OH-DAPT- induced behavioral syndrome(FT: forepaw treading) by the compound in reserpine pretreated rats at a dose of 8; FT mean score", "assay_type": "functional", "outline": "as §2"}, "Rattus norvegicus [17]": {"species": "Rattus norvegicus", "assay": "Induction of behavioral syndrome(FBP: flat body posture) by the compound in reserpine pretreated rats at a dose of 16; FBP mean score", "assay_type": "functional", "outline": "as §4"}, "Rattus norvegicus [18]": {"tested_on": "Rattus norvegicus", "assay": "Induction of LLR(lower lip retraction) by the compound in rats at a dose of 2 mg/kg; LLR score", "assay_type": "functional", "outline": "as §3"}, "Rattus norvegicus [19]": {"tested_on": "Rattus norvegicus", "assay": "Induction of LLR(lower lip retraction) by the compound in rats at a dose of 4 mg/kg; LLR score", "assay_type": "functional", "outline": "as §3"}},
  "data": [
    {"smiles": "O=C1[C@H]2CCCC[C@H]2C(=O)N1CCCCN1CCc2ccccc2C1", "values": [
      {"measurement": "FT mean score", "setting": "Rattus norvegicus [1]", "value": 0.2},
      {"measurement": "FT mean score", "setting": "Rattus norvegicus [2]", "value": 0.1},
      {"measurement": "FBP mean score", "setting": "Rattus norvegicus [3]", "value": 11.7},
      {"measurement": "FBP mean score", "setting": "Rattus norvegicus [4]", "value": 13.3},
      {"measurement": "FBP mean score", "setting": "Rattus norvegicus [5]", "value": 3.7},
      {"measurement": "Ki", "setting": "[6]", "value": 50, "unit": "nM"},
      {"measurement": "ED50", "setting": "Rattus norvegicus [7]", "value": 3.9, "unit": "mg/kg"},
      {"measurement": "FT mean score", "setting": "Rattus norvegicus [8]", "value": 0.2},
      {"measurement": "LLR score", "setting": "Rattus norvegicus [9]", "value": 2.5},
      {"measurement": "ED50", "setting": "Rattus norvegicus [10]", "value": 17, "unit": "mg/kg"},
      {"measurement": "FBP mean score", "setting": "Rattus norvegicus [11]", "value": 0.1},
      {"measurement": "ED50", "setting": "Rattus norvegicus [12]", "value": "> 32", "unit": "mg/kg"},
      {"measurement": "FT mean score", "setting": "Rattus norvegicus [13]", "value": 7.7},
      {"measurement": "FBP mean score", "setting": "Rattus norvegicus [14]", "value": 14.6},
      {"measurement": "FT mean score", "setting": "Rattus norvegicus [15]", "value": 6},
      {"measurement": "FT mean score", "setting": "Rattus norvegicus [16]", "value": 9.8},
      {"measurement": "FBP mean score", "setting": "Rattus norvegicus [17]", "value": 2.3},
      {"measurement": "LLR score", "setting": "Rattus norvegicus [18]", "value": 1},
      {"measurement": "LLR score", "setting": "Rattus norvegicus [19]", "value": 1.9}
    ]}
  ]
}
